This is an account of results in ChEMBL document CHEMBL4765368, “Structure guided design and synthesis of furyl thiazolidinedione derivatives as inhibitors of GLUT 1 and GLUT 4, and evaluation of their anti-leukemic potential” (Eur J Med Chem, 2020).

The target of experiment [1] is T1, Solute carrier family 2, facilitated glucose transporter member 5 (Homo sapiens) (UniProt P22732).
T1 sequence (whole entry): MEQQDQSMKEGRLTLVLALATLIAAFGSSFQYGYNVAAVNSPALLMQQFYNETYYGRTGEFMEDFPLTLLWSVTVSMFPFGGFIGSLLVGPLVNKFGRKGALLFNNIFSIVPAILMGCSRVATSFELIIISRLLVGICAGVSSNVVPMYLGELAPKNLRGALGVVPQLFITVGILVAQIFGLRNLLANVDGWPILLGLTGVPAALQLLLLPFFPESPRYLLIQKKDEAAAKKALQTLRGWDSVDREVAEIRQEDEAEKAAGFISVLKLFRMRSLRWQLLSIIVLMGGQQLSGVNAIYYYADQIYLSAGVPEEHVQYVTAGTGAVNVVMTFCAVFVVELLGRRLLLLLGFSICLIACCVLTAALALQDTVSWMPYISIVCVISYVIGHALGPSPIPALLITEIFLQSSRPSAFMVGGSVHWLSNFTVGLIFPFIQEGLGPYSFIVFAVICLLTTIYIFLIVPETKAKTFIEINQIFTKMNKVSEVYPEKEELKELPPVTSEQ
Description: Inhibition of transport activity of human GLUT5 expressed in hexose transporter deficient VW4000 yeast cells assessed as reduction in transporter-mediated [14C]-fructose uptake into cells at 100 uM measured after 10 mins by scintillation counting method. The format is cell-based. A digest of the protocol: (§1)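 The hxt0 yeast strain expressing one human GLUT was grown at 30 °C and resuspended in PBS pH 7.4 at OD600 ~10. Uptake was started with 14C-glucose at 5 mM final (GLUT1, GLUT4) or 14C-fructose at 10 mM final (GLUT5). It was quenched after 10 min with ice-cold 0.1 M KPi/0.1 M LiCl pH 5.5, filtered and counted by scintillation. Compound at 100 μM with 1% DMSO; DMSO control and phloretin 200 μM (GLUT1/4) or MSNBA 100 μM (GLUT5) as references. Triplicates.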

For experiment [2], the target named is T2, Histone deacetylase 8 (Homo sapiens) (UniProt Q9BY41).
T2 sequence (whole entry): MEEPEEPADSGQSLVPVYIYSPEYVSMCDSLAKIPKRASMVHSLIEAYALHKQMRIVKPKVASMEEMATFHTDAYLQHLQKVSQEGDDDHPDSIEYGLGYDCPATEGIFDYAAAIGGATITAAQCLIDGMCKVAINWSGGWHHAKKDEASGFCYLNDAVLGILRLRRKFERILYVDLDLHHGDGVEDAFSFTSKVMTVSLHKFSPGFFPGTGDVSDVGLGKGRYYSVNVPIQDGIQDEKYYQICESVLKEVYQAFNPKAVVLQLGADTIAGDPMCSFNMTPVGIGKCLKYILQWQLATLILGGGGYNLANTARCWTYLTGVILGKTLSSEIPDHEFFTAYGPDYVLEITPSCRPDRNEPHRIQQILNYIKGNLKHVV
Description: Inhibition of recombinant human His6/SUMO-tagged HDAC8 expressed in Escherichia coli (BL21) DE3 pLysS assessed as residual activity at 50 uM using Boc-Lys(trifluoroacetyl)-AMC as substrate preincubated for 60 mins followed by substrate addition and measured after 60 mins by fluorescence assay relative to control. The note with it: time 120.0 min. Put shortly: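 20 μM Boc-Lys(trifluoroacetyl)-AMC was then added for 60 min at 30 °C, the reaction stopped with 1.7 μM SATFMK and developed with 0.4 mg/ml trypsin, and AMC fluorescence read at Ex 350/Em 450 nm. Triplicates; percent relative activity.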

The next experiment concerns the target T3, Histone deacetylase 8 (Homo sapiens, UniProt Q9BY41).
T3 sequence (Q9BY41 whole entry): T2 sequence (whole entry)
Kind of experiment: Inhibition of recombinant human His6/SUMO-tagged HDAC8 expressed in Escherichia coli (BL21) DE3 pLysS using Boc-Lys(trifluoroacetyl)-AMC as substrate preincubated for 60 mins followed by substrate addition and measured after 60 mins by fluorescence assay.

For experiment [3], the target named is Histone deacetylase 4 (Homo sapiens) (UniProt P56524). Kind of experiment: Inhibition of recombinant human N-terminal GST-tagged HDAC4 (627 to end residues) expressed in baculovirus infected Sf9 insect cells assessed as residual activity at 50 uM using Boc-Lys(trifluoroacetyl)-AMC as substrate preincubated for 60 mins followed by substrate addition and measured after 60 mins by fluorescence assay relative to control. The note with it: time 120.0 min.
Histone deacetylase 4 (Homo sapiens), sequence (P56524 whole entry): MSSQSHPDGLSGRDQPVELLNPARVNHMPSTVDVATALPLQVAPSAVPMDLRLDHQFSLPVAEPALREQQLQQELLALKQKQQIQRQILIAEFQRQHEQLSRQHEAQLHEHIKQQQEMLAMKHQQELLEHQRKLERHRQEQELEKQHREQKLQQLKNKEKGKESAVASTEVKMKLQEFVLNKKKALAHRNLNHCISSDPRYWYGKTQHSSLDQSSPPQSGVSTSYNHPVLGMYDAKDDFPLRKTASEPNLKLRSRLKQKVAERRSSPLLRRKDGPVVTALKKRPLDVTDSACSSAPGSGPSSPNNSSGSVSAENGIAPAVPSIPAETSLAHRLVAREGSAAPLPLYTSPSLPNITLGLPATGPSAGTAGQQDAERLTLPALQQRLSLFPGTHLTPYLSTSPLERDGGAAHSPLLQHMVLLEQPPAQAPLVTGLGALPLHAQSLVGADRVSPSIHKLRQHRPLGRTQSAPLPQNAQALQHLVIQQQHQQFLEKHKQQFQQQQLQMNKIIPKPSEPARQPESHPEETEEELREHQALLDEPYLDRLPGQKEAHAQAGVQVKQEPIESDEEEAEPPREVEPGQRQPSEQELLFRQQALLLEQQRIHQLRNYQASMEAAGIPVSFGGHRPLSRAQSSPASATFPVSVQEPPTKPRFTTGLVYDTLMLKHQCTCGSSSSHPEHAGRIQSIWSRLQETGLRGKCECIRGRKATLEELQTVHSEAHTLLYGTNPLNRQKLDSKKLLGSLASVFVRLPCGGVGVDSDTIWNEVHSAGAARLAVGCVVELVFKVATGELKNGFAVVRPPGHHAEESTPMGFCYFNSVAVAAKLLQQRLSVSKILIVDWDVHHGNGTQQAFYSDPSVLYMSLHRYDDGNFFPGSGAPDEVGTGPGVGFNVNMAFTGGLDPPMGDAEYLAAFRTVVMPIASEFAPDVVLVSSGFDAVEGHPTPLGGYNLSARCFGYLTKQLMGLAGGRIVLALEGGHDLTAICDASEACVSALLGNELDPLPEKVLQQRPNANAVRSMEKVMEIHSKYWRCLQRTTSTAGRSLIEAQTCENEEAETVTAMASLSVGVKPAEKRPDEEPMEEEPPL

In experiment [4] the target is T4, Solute carrier family 2, facilitated glucose transporter member 1 (Homo sapiens) (UniProt P11166).
T4 sequence (whole entry): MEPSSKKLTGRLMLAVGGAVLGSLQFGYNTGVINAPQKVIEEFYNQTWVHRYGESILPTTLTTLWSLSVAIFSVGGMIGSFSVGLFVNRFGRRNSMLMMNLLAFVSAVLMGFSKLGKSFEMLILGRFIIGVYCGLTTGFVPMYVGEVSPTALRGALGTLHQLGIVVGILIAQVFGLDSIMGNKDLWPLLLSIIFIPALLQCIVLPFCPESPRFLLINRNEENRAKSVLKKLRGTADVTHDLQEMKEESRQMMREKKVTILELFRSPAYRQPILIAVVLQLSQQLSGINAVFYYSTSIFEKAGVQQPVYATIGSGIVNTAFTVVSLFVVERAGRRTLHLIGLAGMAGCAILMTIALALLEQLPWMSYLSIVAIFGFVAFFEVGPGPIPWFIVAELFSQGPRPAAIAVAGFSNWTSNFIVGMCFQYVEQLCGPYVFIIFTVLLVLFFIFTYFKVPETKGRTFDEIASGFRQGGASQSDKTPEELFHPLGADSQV
Description: Inhibition of transport activity of human GLUT1 expressed in hexose transporter deficient VW4000fgy1 yeast cells assessed as reduction in transporter-mediated [14C]-hexose uptake into cells at 100 uM measured after 10 mins by scintillation counting method relative to control. The format is cell-based. A digest of the protocol: as §1

Experiment [5] concerns the target T5, Solute carrier family 2, facilitated glucose transporter member 4 (Homo sapiens) (UniProt P14672).
T5 sequence (whole entry): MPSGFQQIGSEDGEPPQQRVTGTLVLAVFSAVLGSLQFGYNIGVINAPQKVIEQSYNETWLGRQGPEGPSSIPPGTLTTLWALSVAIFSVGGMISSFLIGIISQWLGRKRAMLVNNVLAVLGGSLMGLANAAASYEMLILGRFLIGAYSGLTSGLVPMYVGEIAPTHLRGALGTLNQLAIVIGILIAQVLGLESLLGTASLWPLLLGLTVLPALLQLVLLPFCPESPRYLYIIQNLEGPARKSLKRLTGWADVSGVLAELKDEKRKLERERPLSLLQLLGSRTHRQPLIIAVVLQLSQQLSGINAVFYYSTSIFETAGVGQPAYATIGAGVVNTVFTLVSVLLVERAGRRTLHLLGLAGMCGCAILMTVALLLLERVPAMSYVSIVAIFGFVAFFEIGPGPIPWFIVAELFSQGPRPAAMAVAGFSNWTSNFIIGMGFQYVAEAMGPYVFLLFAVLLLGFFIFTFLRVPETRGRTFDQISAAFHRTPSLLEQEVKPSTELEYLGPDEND
Kind of experiment: Inhibition of transport activity of human GLUT4 expressed in hexose transporter deficient […] erg4 yeast cells assessed as reduction in transporter-mediated [14C]-hexose uptake into cells at 100 uM measured after 10 mins by scintillation counting method relative to control. The format is cell-based. A digest of the protocol:
as §1

For experiment [6], the target named is T6, Solute carrier family 2, facilitated glucose transporter member 1 (Homo sapiens, UniProt P11166).
T6 sequence (P11166 whole entry): T4 sequence (whole entry)
Description: Inhibition of transport activity of human GLUT1 expressed in hexose transporter deficient VW4000fgy1 yeast cells assessed as reduction in transporter-mediated [14C]-hexose uptake into cells measured after 10 mins by scintillation counting method. The format is cell-based. Put shortly:
(§2)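 GLUT1 (VW4000fgy1) or GLUT4 (VW4000fgy1erg4) hxt0 yeast were grown on maltose and then glucose and resuspended in PBS pH 7.4 at OD600 ~10. Compound was used at 0.1–100 μM, final 1% DMSO. Uptake of 5 mM 14C-glucose over 10 min was stopped with ice-cold quench buffer, filtered and counted by scintillation. IC50 was taken from dose-response curves of three independent measurements.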

For experiment [7], the target named is T7, Solute carrier family 2, facilitated glucose transporter member 4 (Homo sapiens, UniProt P14672).
T7 sequence (P14672 whole entry): T5 sequence (whole entry)
Description: Inhibition of transport activity of human GLUT4 expressed in hexose transporter deficient W4000fgy1 erg4 yeast cells assessed as reduction in transporter-mediated [14C]-hexose uptake into cells measured after 10 mins by scintillation counting method. The format is cell-based. A digest of the protocol: as §2

Another experiment relates to CCRF-CEM. Description: Cytotoxicity against human CCRF-CEM cells assessed as reduction in cell viability measured after 48 hrs by Hoechst 33342/propidium iodide staining based imaging analysis. The format is functional. A digest of the protocol: (§3)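 Cells were seeded at 10,000 per well (HS-27 at 3,000) in 10% FBS RPMI (leukemic lines) or DMEM (MDA-MB-231, HS-27). Compound in DMSO (1% v/v final) at 0.5–100 µM for 48 h. Hoechst 33342 and PI were added 2 h before automated imaging; dead cells were co-stained. Quadruplicates. CC50 was taken by linear interpolation between the two concentrations nearest 50% death.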

The test system of the next experiment is K562. Kind of experiment: Cytotoxicity against human K562 cells assessed as reduction in cell viability measured after 48 hrs by Hoechst 33342/propidium iodide staining based imaging analysis. The format is functional. Put shortly: as §3
Another experiment relates to KCL-22. Kind of experiment: Cytotoxicity against human KCL-22 cells assessed as reduction in cell viability measured after 48 hrs by Hoechst 33342/propidium iodide staining based imaging analysis. The format is functional. Put shortly:
as §3

The source made the active and inactive calls. The calls are words filed in the database; no cut-off is given here.

What is called inhibition is how much of the control response was suppressed. By IC50 is commonly meant the concentration that inhibits the measured activity by half. As for `O=C(CN1C(=O)S/C(=C/c2ccco2)C1=O)Nc1ccc([N+](=O)[O-])cc1`, the inhibition entry in [1] was “inactive”. In addition, the Activity in [2] is 17%; in experiment [3], above 50%. Moreover, the IC50 at Histone deacetylase 8 was 13 µM.
For orientation: CC50 means the concentration giving 50% cytotoxicity. Regarding `Cc1cccc2sc(NC(=O)CN3C(=O)S/C(=C/c4ccco4)C3=O)nc12`, the inhibition result in experiment [1] is “inactive”. The inhibition in experiment [4] and in experiment [5] was above 50% each time. Also, the IC50 in experiment [6] turned out to be 72 µM; in experiment [7], 123 µM. The CC50 with CCRF-CEM came out at 96.8 µM; in the experiment with K562, 97.1 µM; in the experiment with KCL-22 it was 97 µM. In addition, the Activity in experiment [2] and in experiment [3] was above 50% throughout.
